In ChEMBL document CHEMBL5058577, “EUbOPEN Chemogenomics Library 2 (Multiplex)” (2022):

System: HEK-293T
Experiment: Multiplex assay against HEK293T
Type: toxicity, cell-based
Conditions: human
How it was run: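 Cells were classed with CellPathfinder machine-learning gating, first as Hoechst high-intensity objects or normal cells, then (normal cells) as healthy, pyknosed or fragmented nuclei, and finally (pyknosed cells) as mitotic or apoptotic. Staining of live cells at seeding used Hoechst33342, BioTracker Green Microtubule Cytoskeleton Dye, MitoTracker Red and Annexin V Alexa Fluor 680, with imaging on a CQ1 microscope at 37°C and 5% CO2 after compound addition. Tubulin, mitochondrial-mass and membrane-permeability phenotypes are per cents of healthy-nucleus cells.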

[1] = 12 h, 1 µM, compound concentration 1 uM, replicate 1
[2] = 12 h, 1 µM, compound concentration 1 uM, replicate 2
[3] = 12 h, 10 µM, compound concentration 10 uM, replicate 1
[4] = 12 h, 10 µM, compound concentration 10 uM, replicate 2
[5] = 24 h, 1 µM, compound concentration 1 uM, replicate 1
[6] = 24 h, 1 µM, compound concentration 1 uM, replicate 2
[7] = 24 h, 10 µM, compound concentration 10 uM, replicate 1
[8] = 24 h, 10 µM, compound concentration 10 uM, replicate 2
[9] = 48 h, 1 µM, compound concentration 1 uM, replicate 1
[10] = 48 h, 1 µM, compound concentration 1 uM, replicate 2
[11] = 48 h, 10 µM, compound concentration 10 uM, replicate 1
[12] = 48 h, 10 µM, compound concentration 10 uM, replicate 2

O=C(O)c1cc2ccccc2c(Cc2c(O)c(C(=O)O)cc3ccccc23)c1O [PAMOIC ACID]
Population Apoptotic (%) [1]: 30%
Population Fragmented Nuclei (%) [1]: 9%
Population Healthy Nuclei (%) [1]: 77%
Population Hoechst High Intensity Objects (%) [1]: 7%
Population Membrane Permeable-Phenotype (%) [1]: 0%
Population Mitochondria Different-Phenotype (%) [1]: 38%
Population Mitotic Cells (%) [1]: 69%
Population Normal (%) [1]: 92%
Population Pyknosed Nuclei (%) [1]: 12%
Population Tubulin-Different-Phenotype (%) [1]: 23%
Total Cell Count [1]: 432
Population Apoptotic (%) [2]: 58%
Population Fragmented Nuclei (%) [2]: 7%
Population Hoechst High Intensity Objects (%) [2]: 6%
Population Mitochondria Different-Phenotype (%) [2]: 60%
Population Mitotic Cells (%) [2]: 41%
Population Normal (%) [2]: 93%
Population Pyknosed Nuclei (%) [2]: 15%
Population Tubulin-Different-Phenotype (%) [2]: 21%
Total Cell Count [2]: 303
Population Apoptotic (%) [3]: 34%
Population Fragmented Nuclei (%) [3]: 8%
Population Healthy Nuclei (%) [3]: 79%
Population Hoechst High Intensity Objects (%) [3]: 8%
Population Membrane Permeable-Phenotype (%) [3]: 0%
Population Mitochondria Different-Phenotype (%) [3]: 44%
Population Mitotic Cells (%) [3]: 65%
Population Normal (%) [3]: 91%
Population Pyknosed Nuclei (%) [3]: 12%
Population Tubulin-Different-Phenotype (%) [3]: 34%
Total Cell Count [3]: 446
Population Apoptotic (%) [4]: 52%
Population Fragmented Nuclei (%) [4]: 4%
Population Healthy Nuclei (%) [4]: 81%
Population Mitochondria Different-Phenotype (%) [4]: 55%
Population Mitotic Cells (%) [4]: 47%
Population Pyknosed Nuclei (%) [4]: 13%
Population Tubulin-Different-Phenotype (%) [4]: 26%
Total Cell Count [4]: 275
Population Apoptotic (%) [5]: 29%
Population Fragmented Nuclei (%) [5]: 8%
Population Healthy Nuclei (%) [5]: 78%
Population Hoechst High Intensity Objects (%) [5]: 6%
Population Membrane Permeable-Phenotype (%) [5]: 1%
Population Mitochondria Different-Phenotype (%) [5]: 22%
Population Mitotic Cells (%) [5]: 70%
Population Normal (%) [5]: 93%
Population Pyknosed Nuclei (%) [5]: 12%
Population Tubulin-Different-Phenotype (%) [5]: 16%
Total Cell Count [5]: 559
Population Apoptotic (%) [6]: 40%
Population Fragmented Nuclei (%) [6]: 5%
Population Healthy Nuclei (%) [6]: 86%
Population Membrane Permeable-Phenotype (%) [6]: 0%
Population Mitochondria Different-Phenotype (%) [6]: 39%
Population Mitotic Cells (%) [6]: 59%
Population Pyknosed Nuclei (%) [6]: 7%
Total Cell Count [6]: 378
Population Apoptotic (%) [7]: 29%
Population Fragmented Nuclei (%) [7]: 9%
Population Healthy Nuclei (%) [7]: 75%
Population Hoechst High Intensity Objects (%) [7]: 5%
Population Membrane Permeable-Phenotype (%) [7]: 0%
Population Mitochondria Different-Phenotype (%) [7]: 27%
Population Mitotic Cells (%) [7]: 70%
Population Normal (%) [7]: 94%
Population Pyknosed Nuclei (%) [7]: 14%
Population Tubulin-Different-Phenotype (%) [7]: 22%
Total Cell Count [7]: 592
Population Apoptotic (%) [8]: 41%
Population Fragmented Nuclei (%) [8]: 5%
Population Healthy Nuclei (%) [8]: 79%
Population Hoechst High Intensity Objects (%) [8]: 7%
Population Mitochondria Different-Phenotype (%) [8]: 43%
Population Mitotic Cells (%) [8]: 58%
Population Normal (%) [8]: 92%
Population Pyknosed Nuclei (%) [8]: 15%
Population Tubulin-Different-Phenotype (%) [8]: 18%
Total Cell Count [8]: 365
Population Apoptotic (%) [9]: 18%
Population Fragmented Nuclei (%) [9]: 11%
Population Healthy Nuclei (%) [9]: 81%
Population Hoechst High Intensity Objects (%) [9]: 2%
Population Membrane Permeable-Phenotype (%) [9]: 1%
Population Mitochondria Different-Phenotype (%) [9]: 13%
Population Mitotic Cells (%) [9]: 81%
Population Normal (%) [9]: 97%
Population Pyknosed Nuclei (%) [9]: 7%
Population Tubulin-Different-Phenotype (%) [9]: 10%
Total Cell Count [9]: 998
Population Apoptotic (%) [10]: 48%
Population Fragmented Nuclei (%) [10]: 8%
Population Healthy Nuclei (%) [10]: 84%
Population Hoechst High Intensity Objects (%) [10]: 7%
Population Membrane Permeable-Phenotype (%) [10]: 0%
Population Mitochondria Different-Phenotype (%) [10]: 27%
Population Mitotic Cells (%) [10]: 51%
Population Normal (%) [10]: 92%
Population Pyknosed Nuclei (%) [10]: 6%
Population Tubulin-Different-Phenotype (%) [10]: 11%
Total Cell Count [10]: 494
Population Apoptotic (%) [11]: 24%
Population Fragmented Nuclei (%) [11]: 13%
Population Healthy Nuclei (%) [11]: 79%
Population Hoechst High Intensity Objects (%) [11]: 3%
Population Membrane Permeable-Phenotype (%) [11]: 0%
Population Mitochondria Different-Phenotype (%) [11]: 18%
Population Mitotic Cells (%) [11]: 75%
Population Normal (%) [11]: 96%
Population Pyknosed Nuclei (%) [11]: 7%
Population Tubulin-Different-Phenotype (%) [11]: 10%
Total Cell Count [11]: 879
Population Apoptotic (%) [12]: 36%
Population Fragmented Nuclei (%) [12]: 11%
Population Healthy Nuclei (%) [12]: 82%
Population Hoechst High Intensity Objects (%) [12]: 7%
Population Mitochondria Different-Phenotype (%) [12]: 27%
Population Mitotic Cells (%) [12]: 64%
Population Normal (%) [12]: 92%
Population Pyknosed Nuclei (%) [12]: 5%
Population Tubulin-Different-Phenotype (%) [12]: 12%
Total Cell Count [12]: 517

O=C(NCC(=O)N1CC[C@H](N[C@H]2CC[C@@](O)(c3ccc(-c4ncccn4)cn3)CC2)C1)c1cccc(C(F)(F)F)c1 [PF-4136309]
Population Apoptotic (%) [1]: 44%
Population Fragmented Nuclei (%) [1]: 6%
Population Healthy Nuclei (%) [1]: 80%
Population Hoechst High Intensity Objects (%) [1]: 4%
Population Membrane Permeable-Phenotype (%) [1]: 0%
Population Mitochondria Different-Phenotype (%) [1]: 41%
Population Mitotic Cells (%) [1]: 56%
Population Normal (%) [1]: 95%
Population Pyknosed Nuclei (%) [1]: 13%
Population Tubulin-Different-Phenotype (%) [1]: 32%
Total Cell Count [1]: 393
Population Apoptotic (%) [2]: 34%
Population Fragmented Nuclei (%) [2]: 5%
Population Hoechst High Intensity Objects (%) [2]: 6%
Population Mitochondria Different-Phenotype (%) [2]: 56%
Population Mitotic Cells (%) [2]: 66%
Population Normal (%) [2]: 93%
Population Tubulin-Different-Phenotype (%) [2]: 15%
Total Cell Count [2]: 389
Population Apoptotic (%) [3]: 39%
Population Fragmented Nuclei (%) [3]: 7%
Population Healthy Nuclei (%) [3]: 76%
Population Hoechst High Intensity Objects (%) [3]: 7%
Population Membrane Permeable-Phenotype (%) [3]: 0%
Population Mitochondria Different-Phenotype (%) [3]: 53%
Population Mitotic Cells (%) [3]: 60%
Population Normal (%) [3]: 92%
Population Pyknosed Nuclei (%) [3]: 15%
Population Tubulin-Different-Phenotype (%) [3]: 55%
Total Cell Count [3]: 358
Population Apoptotic (%) [4]: 48%
Population Fragmented Nuclei (%) [4]: 3%
Population Healthy Nuclei (%) [4]: 81%
Population Hoechst High Intensity Objects (%) [4]: 6%
Population Mitochondria Different-Phenotype (%) [4]: 75%
Population Mitotic Cells (%) [4]: 51%
Population Normal (%) [4]: 93%
Population Pyknosed Nuclei (%) [4]: 14%
Population Tubulin-Different-Phenotype (%) [4]: 45%
Total Cell Count [4]: 295
Population Apoptotic (%) [5]: 25%
Population Fragmented Nuclei (%) [5]: 10%
Population Healthy Nuclei (%) [5]: 80%
Population Hoechst High Intensity Objects (%) [5]: 2%
Population Membrane Permeable-Phenotype (%) [5]: 0%
Population Mitochondria Different-Phenotype (%) [5]: 26%
Population Mitotic Cells (%) [5]: 74%
Population Normal (%) [5]: 97%
Population Pyknosed Nuclei (%) [5]: 9%
Population Tubulin-Different-Phenotype (%) [5]: 15%
Total Cell Count [5]: 561
Population Apoptotic (%) [6]: 39%
Population Fragmented Nuclei (%) [6]: 8%
Population Hoechst High Intensity Objects (%) [6]: 5%
Population Mitochondria Different-Phenotype (%) [6]: 31%
Population Mitotic Cells (%) [6]: 60%
Population Normal (%) [6]: 94%
Population Pyknosed Nuclei (%) [6]: 11%
Population Tubulin-Different-Phenotype (%) [6]: 13%
Total Cell Count [6]: 485
Population Apoptotic (%) [7]: 35%
Population Fragmented Nuclei (%) [7]: 10%
Population Healthy Nuclei (%) [7]: 73%
Population Hoechst High Intensity Objects (%) [7]: 7%
Population Membrane Permeable-Phenotype (%) [7]: 1%
Population Mitochondria Different-Phenotype (%) [7]: 39%
Population Mitotic Cells (%) [7]: 64%
Population Normal (%) [7]: 92%
Population Pyknosed Nuclei (%) [7]: 16%
Population Tubulin-Different-Phenotype (%) [7]: 36%
Total Cell Count [7]: 450
Population Apoptotic (%) [8]: 57%
Population Fragmented Nuclei (%) [8]: 8%
Population Healthy Nuclei (%) [8]: 80%
Population Hoechst High Intensity Objects (%) [8]: 5%
Population Membrane Permeable-Phenotype (%) [8]: 0%
Population Mitochondria Different-Phenotype (%) [8]: 54%
Population Mitotic Cells (%) [8]: 42%
Population Normal (%) [8]: 94%
Population Pyknosed Nuclei (%) [8]: 11%
Population Tubulin-Different-Phenotype (%) [8]: 27%
Total Cell Count [8]: 384
Population Apoptotic (%) [9]: 18%
Population Fragmented Nuclei (%) [9]: 16%
Population Healthy Nuclei (%) [9]: 78%
Population Hoechst High Intensity Objects (%) [9]: 0%
Population Membrane Permeable-Phenotype (%) [9]: 1%
Population Mitochondria Different-Phenotype (%) [9]: 14%
Population Mitotic Cells (%) [9]: 81%
Population Normal (%) [9]: 99%
Population Pyknosed Nuclei (%) [9]: 4%
Population Tubulin-Different-Phenotype (%) [9]: 9%
Total Cell Count [9]: 1007
Population Apoptotic (%) [10]: 27%
Population Healthy Nuclei (%) [10]: 77%
Population Hoechst High Intensity Objects (%) [10]: 2%
Population Membrane Permeable-Phenotype (%) [10]: 0%
Population Mitochondria Different-Phenotype (%) [10]: 16%
Population Mitotic Cells (%) [10]: 72%
Population Normal (%) [10]: 97%
Population Pyknosed Nuclei (%) [10]: 5%
Population Tubulin-Different-Phenotype (%) [10]: 11%
Total Cell Count [10]: 907
Population Apoptotic (%) [11]: 31%
Population Fragmented Nuclei (%) [11]: 13%
Population Healthy Nuclei (%) [11]: 75%
Population Hoechst High Intensity Objects (%) [11]: 5%
Population Membrane Permeable-Phenotype (%) [11]: 0%
Population Mitochondria Different-Phenotype (%) [11]: 34%
Population Mitotic Cells (%) [11]: 68%
Population Normal (%) [11]: 94%
Population Pyknosed Nuclei (%) [11]: 11%
Population Tubulin-Different-Phenotype (%) [11]: 23%
Total Cell Count [11]: 636
Population Apoptotic (%) [12]: 43%
Population Fragmented Nuclei (%) [12]: 11%
Population Healthy Nuclei (%) [12]: 79%
Population Hoechst High Intensity Objects (%) [12]: 4%
Population Mitochondria Different-Phenotype (%) [12]: 46%
Population Mitotic Cells (%) [12]: 56%
Population Normal (%) [12]: 95%
Population Pyknosed Nuclei (%) [12]: 8%
Population Tubulin-Different-Phenotype (%) [12]: 30%
Total Cell Count [12]: 468
